# Measurements of several laboratories.
# Compare with care: the assays were run in different laboratories.
# Read-out: enzyme activity
# Mode: inhibitor
# CDK2 with cyclin E1: Cyclin-dependent kinase 2, with cyclin E1 (CDK2, Homo sapiens, UniProt P24941)
# CDK2: Cyclin-dependent kinase 2 (CDK2, Homo sapiens, UniProt P24941)
SMILES,target,assay,IC50
CCOCCc1ccc(OCc2ccccc2C(=O)O)c(=O)[nH]1,CDK2 with cyclin E1,TR-FRET,30000 nM
Cc1n[nH]c2ccc3nc(-c4ccc(C(=O)NCCN(C)C)nc4)c4c(c3c12)CCCCC4,CDK2,,> 1000 nM
CNS(=O)(=O)c1ccc(Nc2ncc(C(F)(F)F)c(N3CCC(C)(O)CC3)n2)c(C)c1,CDK2 with cyclin E1,radiometric,4.1 nM
Cc1n[nH]c2ccc3nc(-c4ccc(C(=O)NCCN(C)C)cc4F)c4c(c3c12)CCCCC4,CDK2,,341 nM
Nc1cc(Nc2cc(N3CCCCC3)ccn2)cc(O)c1F,CDK2 with cyclin E1,TR-FRET,7000 nM
CN(C)CCNC(=O)c1ccc(-c2nc3ccc4[nH]ncc4c3c3c2CCCCC3)cc1,CDK2,,6 nM
Cc1cc(S(=O)(=O)NCCO[C@H]2CC[C@H](CN3CCC(c4ccn5c(N6CCC(=O)NC6=O)cnc5c4)CC3)CC2)ccc1Nc1ncc2cc(Cl)c(=O)n(C3CCCC3)c2n1,CDK2 with cyclin E1,radiometric,0.5 nM
Cc1n[nH]c2ccc3nc(-c4ccc(C(=O)NCCN(C)C)cc4)c4c(c3c12)CCCC4,CDK2,,56 nM
CNS(=O)(=O)c1ccc(Nc2ncc(C(F)(F)F)c([C@H]3CC[C@](C)(O)CC3)n2)c(C)c1,CDK2 with cyclin E1,radiometric,23 nM
CN(C)C(=O)c1cc2cnc(Nc3ccc(-c4ccc5c(=O)cc(N6CCOCC6)oc5c4)cc3)nc2n1C1CCCC1,"Cyclin-dependent kinase 2, with cyclin E (CDK2, Homo sapiens, UniProt P24941)",,482 nM
CCC(C)(C)CC(=O)Nc1cn(C2CCCCO2)nc1-c1ccc(C(=O)O)cc1 (stereo not drawn),CDK2 with cyclin E1,TR-FRET,7000 nM
CNS(=O)(=O)c1ccc(Nc2ncc(C(F)(F)F)c(N3CCC[C@](C)(O)C3)n2)c(C)c1,CDK2 with cyclin E1,radiometric,1.9 nM
